Source: PubChem BioAssay (several laboratories)
FXIIa inh 1536 = factor XIIa (human) inhibition; inhibition, % at 5 µM; 220,000 compounds, 0.3% hits; purified FXIIa, Boc-QGR-AMC fluorogenic substrate, 2 h; P00748; in the data active = inhibition above about 40%;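 note: 0% = enzyme with no compound and 100% = blank without enzyme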
KLK5 inh = inhibitors of human kallikrein 5; AID 873; 210,000 compounds, 0.59% hits; inhibition, % at 5 µM; recombinant hK5, fluorogenic AMC substrate cleavage;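 active = inhibition of 40% or more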;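 note: 0% = enzyme controls without compound and 100% = no-enzyme blanks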
FXIa inh 1536 = blocks human coagulation factor XIa protease activity. inhibition, % at 5 µM. 220,000 compounds, 0.14% hits. purified FXIa, Boc-Glu-Ala-Arg-AMC fluorogenic substrate. P03951;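 active = inhibition of at least 40%; inactive = inhibition below 40%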;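 note: fluorescence of freed AMC excited at 355 nm; 0% = enzyme without compound and 100% = no enzyme blank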
Target sequence (P03951 19-387 limits assumed): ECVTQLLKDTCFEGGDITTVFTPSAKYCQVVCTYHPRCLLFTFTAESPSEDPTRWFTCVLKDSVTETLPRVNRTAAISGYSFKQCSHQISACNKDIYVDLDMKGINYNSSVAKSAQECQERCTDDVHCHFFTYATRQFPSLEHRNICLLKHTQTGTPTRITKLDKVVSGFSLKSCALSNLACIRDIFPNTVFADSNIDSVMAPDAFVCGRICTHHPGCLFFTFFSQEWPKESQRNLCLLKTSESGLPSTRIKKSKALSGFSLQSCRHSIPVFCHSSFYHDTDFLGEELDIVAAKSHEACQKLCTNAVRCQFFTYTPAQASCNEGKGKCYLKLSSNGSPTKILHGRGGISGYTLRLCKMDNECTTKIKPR
Target sequence (P03951 388-625 limits assumed): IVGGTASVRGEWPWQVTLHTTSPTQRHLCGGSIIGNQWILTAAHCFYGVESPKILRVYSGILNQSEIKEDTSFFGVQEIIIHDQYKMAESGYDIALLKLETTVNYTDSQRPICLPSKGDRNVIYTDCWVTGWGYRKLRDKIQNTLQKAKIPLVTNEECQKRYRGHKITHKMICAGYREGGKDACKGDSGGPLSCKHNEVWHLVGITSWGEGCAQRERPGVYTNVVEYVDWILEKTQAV
Calpain2 inh = calpain II (pig) inhibition | purified calpain II, fluorogenic peptide substrate, 30 min | inhibition, % at 16 µM | 220,000 compounds, 0.37% hits | AID 1236;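 active = inhibition above about 50%, limit read from the data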
Thrombin inh = blocks human thrombin protease activity; P00734; alpha-thrombin, Boc-VPR-AMC fluorogenic substrate cleavage; inhibition, % at 5 µM; 220,000 compounds, 0.26% hits; AID 1046;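 active = inhibition at or above 40%; inactive = inhibition below 40%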;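 note: 0% = enzyme with no compound and 100% = wells without enzyme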
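Material: human alpha-thrombin protein; Also added: Boc-VPR-AMC substrate, 15 µM final; Timing: enzyme reaction carried out at room temperature; Signal: fluorescence, ex 355 nm, em 460 nm; Measure: % inhibition of thrombin; Controls: enzyme without compound as high, wells lacking enzyme as low.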
Starred values were filed as active, the others as inactive; i = inactive; . = no result shown. This is a sample that favours compounds with a hit; in the whole collection about 1.4% have one here.

SMILES	FXIIa inh 1536	KLK5 inh	FXIa inh 1536	Calpain2 inh	Thrombin inh
CC1(C)CC(=O)c2cc(OCC(=O)O)ccc2O1	12	17	-2	i	10
C=CCn1c(Sc2nc(C)cs2)nc2c1c(=O)[nH]c(=O)n2C	3	-22	-3	53*	-3
S=C(NCc1cccs1)NCC1CCCO1 (stereo unspecified)	25	14	26	29	60*
O=C(NCc1ccccc1Cl)C1CCCN(c2nc3ccsc3c(=O)s2)C1 (stereo unspecified)	9	8	2	53*	-2
CCOc1ccc(N(CC(=O)Nc2cc(C)ccc2C)S(=O)(=O)c2c(C)[nH]c(=O)[nH]c2=O)cc1	100*	34	24	8	16
Nc1c(-c2ccccc2)c(CSc2nc3ccccc3[nH]2)nn1-c1ccc(Cl)cc1	33	62*	14	0	17
O=C(c1ccccc1)N1CCN(S(=O)(=O)c2ccccc2)CC1	9	0	0	-19	0
C#Cc1ccc([C@@H]2C=C(C(=O)N3CCN(Cc4ccc5c(c4)OCO5)CC3)O[C@H](OCCCCO)C2)cc1	3	2	-2	-20	4
CNC(=O)CSc1nc2nc(C)cc(C)n2n1	17	3	0	-8	2
CCOC(=O)c1c(NC(=O)c2cc3n(n2)C(C(F)(F)F)CC(c2cccs2)N3)sc(C)c1C (stereo unspecified)	2	-5	3	-53	-5
CCc1c(C)sc(NC(=O)c2ccccc2[N+](=O)[O-])c1C(N)=O	14	-17	3	18	-8
Cc1ccc(S(=O)(=O)N(C)c2ccc(C)c([N+](=O)[O-])c2)cc1	9	3	5	50*	-2
Cc1nnc(Sc2cc(NCCO)c([N+](=O)[O-])c3nonc23)s1	6	-4	-3	82*	-6
Cc1ccc(C(=O)Nc2cccnc2Oc2ccc(Cl)cc2)cc1	2	-2	1	21	-5
COCCNc1nc2c(c(=O)n(Cc3ccc(OC)cc3)c(=O)n2C)n1C	-10	-1	-9	.	0
O=C1c2ccccc2C(=O)N1CCCc1nc(-c2ccccn2)no1	16	5	4	11	4
Cc1ccc(Sc2cnn(-c3ccccc3)c(=O)c2Cl)cc1	6	8	0	35	1
Cc1cc(C)c(C#N)c(SCC(=O)c2ccccc2)n1	2	-4	-5	5	-14
CC(C)c1onc(C(=O)Nc2cccc(Cl)c2)c1[N+](=O)[O-]	9	-6	-2	84*	2
CN(C)c1ccc(C(=O)NN2C(=O)c3ccccc3C2=O)cc1	99*	-4	0	31	-1
O=C(NCCc1nc2ccccc2[nH]1)c1ccco1	14	52*	20	6	20
Cc1ccc(CC(=O)Nc2cc([N+](=O)[O-])ccc2F)cc1	6	-3	-4	-14	-9
COc1cc(NS(=O)(=O)c2ccc(NC(=S)NC(=O)c3sc4ccccc4c3Cl)cc2)ncn1	1	-21	-3	57*	-9
Cn1ncc(Cl)c(Oc2ccc(Cl)cc2)c1=O	16	-5	10	-2	1
O=[N+]([O-])c1ccc(N2CCN(S(=O)(=O)c3ccc(Cl)cc3)CC2)cc1NCC1CCCO1 (stereo unspecified)	18	-1	10	29	3
SMILES	FXIIa inh 1536	KLK5 inh	FXIa inh 1536	Calpain2 inh	Thrombin inh
CCn1cc(C(=O)NCc2ccccc2OC)c(=O)c2cc(S(=O)(=O)N(C)C)ccc21	9	0	-4	-21	9
Cc1ccc2nc(SCC(=O)Nc3cccc(S(N)(=O)=O)c3)[nH]c2c1	9	93*	2	0	1
CC1(C)CC(=O)C(C=Nc2ccccc2Sc2ccccc2)=C(O)C1	2	44*	1	9	8
Clc1cccc2sc(N3CCCC3)nc12	10	109*	8	26	12
CC(NC(=O)c1cnc2n(c1=O)CCS2)c1ccccc1 (stereo unspecified)	5	41*	-5	13	-2
Cc1ccc(C(O)CSc2nnc(-c3ccc4ccccc4c3)n2C)cc1 (stereo unspecified)	3	-5	-5	9	0
O=C(Oc1ccc2c(=O)c(Cl)coc2c1)c1ccncc1	41*	-20	42*	i	8
Nn1c(SCC(=O)N2CCc3ccccc3C2)nnc1-c1cccs1	20	52*	19	27	17
COc1cccc(-c2nnc(SCC(=O)Nc3ccc4c(c3)OCCO4)n2Cc2ccco2)c1	17	47*	9	27	42*
O=C(CNC(=S)N(Cc1ccccc1)Cc1ccccc1F)NCCc1ccc(Cl)cc1	9	-5	4	31	.
COc1ccc(NC(=O)Cc2ccccc2F)cn1	13	15	23	11	50*
O=C(Nc1cccc2oc(=O)ccc12)c1ccc([N+](=O)[O-])cc1[N+](=O)[O-]	2	-19	-4	64*	-12
Nc1nc2c(Cl)ccc(Cl)c2s1	24	-13	-4	5	2
C=CCc1cccc(/C=N/NC(=O)CCCNc2ccc(C)cc2)c1O	5	47*	8	21	20
CCC1CCCCN1C(=S)Nc1cccc(S(=O)(=O)N(C)C)c1 (stereo unspecified)	7	49*	0	0	-2
Cc1ccc(NC(=O)c2cc3c(=O)oc4ccc(C)cc4c3s2)nc1	13	5	-1	-51	1
COCCCNC(=O)CS(=O)(=O)Cc1nc(-c2cccc(OC)c2)oc1C	14	-14	2	-2	2
CCOC(=O)C[n+]1c(C)sc2ccc(OC)cc21	43*	-10	9	9	1
COc1ccccc1C(=O)Nc1ccc(C(=O)c2ccccc2)cc1	3	-14	-4	67*	-2
Cc1ccc(NC(=O)c2ccc3ccccc3n2)cc1S(=O)(=O)N1CCOCC1	24	15	28	17	48*
O=C(CCc1nc2ccccc2s1)Nc1cccnc1	0	-9	-4	-50	-11
COc1ccccc1CN1CCNC(=O)C1CC(=O)N(C)Cc1cnccn1 (stereo unspecified)	49*	42*	32	11	22
CS(=O)(=O)c1ccc2nc(NC(=O)c3ccc(NS(=O)(=O)c4cccc([N+](=O)[O-])c4)cc3)sc2c1	12	3	4	-20	53*
Cc1cc(O)ccc1N=Cc1c(C(F)(F)F)[nH][nH]c1=O	7	-2	1	-28	7
COc1cc(NC(=O)CSc2nc3ccccc3n2-c2ccccc2)c(C)cc1[N+](=O)[O-]	8	-5	5	-47	2
O=C(COC(=O)C1CC(=O)N(Cc2ccco2)C1)c1ccc(OC(=O)c2ccco2)cc1 (stereo unspecified)	41*	31	25	-37	24
